According to ChEMBL document CHEMBL1144645, “The discovery of highly selective erbB2 (Her2) inhibitors for the treatment of cancer” (Bioorg Med Chem Lett, 2007):

What was measured:
[1] = biological target: Platelet-derived growth factor receptor beta (Homo sapiens) (UniProt P09619); assay: Inhibition of PDGFRB
[2] = biological target: Tyrosine-protein kinase Fes/Fps (Homo sapiens) (UniProt P07332); assay: Inhibition of FES
[3] = biological target: Insulin-like growth factor 1 receptor (Homo sapiens) (UniProt P08069); assay: Inhibition of IGF1R
Sequence of Insulin-like growth factor 1 receptor (Homo sapiens) (P08069 31-736 limits assumed): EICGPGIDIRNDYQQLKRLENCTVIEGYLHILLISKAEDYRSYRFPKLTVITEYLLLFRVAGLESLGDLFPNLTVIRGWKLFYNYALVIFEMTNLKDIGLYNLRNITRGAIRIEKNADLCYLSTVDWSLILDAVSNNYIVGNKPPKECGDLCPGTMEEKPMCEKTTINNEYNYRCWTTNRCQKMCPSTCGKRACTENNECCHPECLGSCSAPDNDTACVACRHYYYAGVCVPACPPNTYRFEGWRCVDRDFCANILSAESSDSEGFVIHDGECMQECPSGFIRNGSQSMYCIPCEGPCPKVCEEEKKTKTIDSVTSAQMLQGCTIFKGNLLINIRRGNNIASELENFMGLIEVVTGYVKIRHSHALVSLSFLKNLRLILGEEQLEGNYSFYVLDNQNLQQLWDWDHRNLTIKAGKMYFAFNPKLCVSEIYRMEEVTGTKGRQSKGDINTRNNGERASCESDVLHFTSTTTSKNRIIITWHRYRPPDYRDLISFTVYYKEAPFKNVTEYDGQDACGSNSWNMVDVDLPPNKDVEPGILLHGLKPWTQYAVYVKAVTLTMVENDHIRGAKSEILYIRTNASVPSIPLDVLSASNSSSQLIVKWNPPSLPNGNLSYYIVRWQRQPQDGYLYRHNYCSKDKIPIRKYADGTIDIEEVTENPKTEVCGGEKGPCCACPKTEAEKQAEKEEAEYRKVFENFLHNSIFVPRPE
Sequence of Insulin-like growth factor 1 receptor (Homo sapiens) (P08069 741-1367 limits assumed): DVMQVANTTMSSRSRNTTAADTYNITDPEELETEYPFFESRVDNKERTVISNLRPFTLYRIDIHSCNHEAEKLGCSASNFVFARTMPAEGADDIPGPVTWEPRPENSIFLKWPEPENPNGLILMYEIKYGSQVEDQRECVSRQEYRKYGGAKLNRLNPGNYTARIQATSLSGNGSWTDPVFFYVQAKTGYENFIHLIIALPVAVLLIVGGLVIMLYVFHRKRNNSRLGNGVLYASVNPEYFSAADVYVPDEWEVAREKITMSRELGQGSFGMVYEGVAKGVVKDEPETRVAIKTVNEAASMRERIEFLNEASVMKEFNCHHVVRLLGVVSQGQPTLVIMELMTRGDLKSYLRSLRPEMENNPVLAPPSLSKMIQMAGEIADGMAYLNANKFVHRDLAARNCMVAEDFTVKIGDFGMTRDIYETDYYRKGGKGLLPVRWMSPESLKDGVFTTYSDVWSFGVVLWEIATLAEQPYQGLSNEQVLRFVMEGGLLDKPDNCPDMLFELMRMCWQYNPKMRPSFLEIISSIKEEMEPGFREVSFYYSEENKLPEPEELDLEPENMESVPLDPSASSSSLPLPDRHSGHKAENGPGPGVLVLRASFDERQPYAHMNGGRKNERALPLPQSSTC

[4] = biological target: Epidermal growth factor receptor (Homo sapiens) (UniProt P00533); assay: Inhibition of EGFR
[5] = biological target: Cyclin-dependent kinase 5 (Homo sapiens) (UniProt Q00535); assay: Inhibition of CDK5
Sequence of Cyclin-dependent kinase 5 (Homo sapiens) (Q00535 whole entry, looked up): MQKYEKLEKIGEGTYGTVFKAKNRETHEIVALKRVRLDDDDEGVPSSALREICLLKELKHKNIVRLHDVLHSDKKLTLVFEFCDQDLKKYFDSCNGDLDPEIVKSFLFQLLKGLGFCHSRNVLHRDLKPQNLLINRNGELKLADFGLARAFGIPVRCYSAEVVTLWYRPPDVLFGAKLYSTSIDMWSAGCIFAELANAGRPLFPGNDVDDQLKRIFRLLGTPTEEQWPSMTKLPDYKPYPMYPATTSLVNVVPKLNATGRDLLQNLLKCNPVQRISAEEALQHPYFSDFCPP

[6] = biological target: Protein kinase C theta type (Homo sapiens) (UniProt Q04759); assay: Inhibition of PKCtheta
[7] = biological target: Wee1-like protein kinase (Homo sapiens) (UniProt P30291); assay: Inhibition of Wee1
Sequence of Wee1-like protein kinase (Homo sapiens) (P30291 whole entry, looked up): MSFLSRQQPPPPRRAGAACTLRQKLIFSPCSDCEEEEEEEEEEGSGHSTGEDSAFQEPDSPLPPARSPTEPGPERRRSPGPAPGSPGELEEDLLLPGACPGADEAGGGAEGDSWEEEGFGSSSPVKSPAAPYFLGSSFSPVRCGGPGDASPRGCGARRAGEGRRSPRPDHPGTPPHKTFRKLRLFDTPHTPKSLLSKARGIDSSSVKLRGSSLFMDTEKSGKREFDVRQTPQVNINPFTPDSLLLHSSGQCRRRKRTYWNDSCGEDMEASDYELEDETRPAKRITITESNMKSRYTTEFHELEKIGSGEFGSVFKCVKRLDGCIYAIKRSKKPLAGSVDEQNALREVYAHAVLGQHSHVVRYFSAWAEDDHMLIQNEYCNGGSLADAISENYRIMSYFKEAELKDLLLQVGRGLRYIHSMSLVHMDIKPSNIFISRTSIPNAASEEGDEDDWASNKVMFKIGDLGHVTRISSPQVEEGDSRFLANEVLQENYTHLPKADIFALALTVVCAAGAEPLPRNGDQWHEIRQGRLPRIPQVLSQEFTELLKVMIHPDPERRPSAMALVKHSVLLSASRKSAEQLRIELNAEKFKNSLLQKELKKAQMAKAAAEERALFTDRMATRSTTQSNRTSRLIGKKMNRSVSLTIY

[8] = biological target: Insulin receptor (Homo sapiens) (UniProt P06213); assay: Inhibition of IRK
[9] = biological target: T1, Receptor tyrosine-protein kinase erbB-2 (Homo sapiens, UniProt P04626); assay: Inhibition of erbB2 in NH3T3 cells; format: cell-based
T1 sequence (P04626 whole entry, the tested form may be a part): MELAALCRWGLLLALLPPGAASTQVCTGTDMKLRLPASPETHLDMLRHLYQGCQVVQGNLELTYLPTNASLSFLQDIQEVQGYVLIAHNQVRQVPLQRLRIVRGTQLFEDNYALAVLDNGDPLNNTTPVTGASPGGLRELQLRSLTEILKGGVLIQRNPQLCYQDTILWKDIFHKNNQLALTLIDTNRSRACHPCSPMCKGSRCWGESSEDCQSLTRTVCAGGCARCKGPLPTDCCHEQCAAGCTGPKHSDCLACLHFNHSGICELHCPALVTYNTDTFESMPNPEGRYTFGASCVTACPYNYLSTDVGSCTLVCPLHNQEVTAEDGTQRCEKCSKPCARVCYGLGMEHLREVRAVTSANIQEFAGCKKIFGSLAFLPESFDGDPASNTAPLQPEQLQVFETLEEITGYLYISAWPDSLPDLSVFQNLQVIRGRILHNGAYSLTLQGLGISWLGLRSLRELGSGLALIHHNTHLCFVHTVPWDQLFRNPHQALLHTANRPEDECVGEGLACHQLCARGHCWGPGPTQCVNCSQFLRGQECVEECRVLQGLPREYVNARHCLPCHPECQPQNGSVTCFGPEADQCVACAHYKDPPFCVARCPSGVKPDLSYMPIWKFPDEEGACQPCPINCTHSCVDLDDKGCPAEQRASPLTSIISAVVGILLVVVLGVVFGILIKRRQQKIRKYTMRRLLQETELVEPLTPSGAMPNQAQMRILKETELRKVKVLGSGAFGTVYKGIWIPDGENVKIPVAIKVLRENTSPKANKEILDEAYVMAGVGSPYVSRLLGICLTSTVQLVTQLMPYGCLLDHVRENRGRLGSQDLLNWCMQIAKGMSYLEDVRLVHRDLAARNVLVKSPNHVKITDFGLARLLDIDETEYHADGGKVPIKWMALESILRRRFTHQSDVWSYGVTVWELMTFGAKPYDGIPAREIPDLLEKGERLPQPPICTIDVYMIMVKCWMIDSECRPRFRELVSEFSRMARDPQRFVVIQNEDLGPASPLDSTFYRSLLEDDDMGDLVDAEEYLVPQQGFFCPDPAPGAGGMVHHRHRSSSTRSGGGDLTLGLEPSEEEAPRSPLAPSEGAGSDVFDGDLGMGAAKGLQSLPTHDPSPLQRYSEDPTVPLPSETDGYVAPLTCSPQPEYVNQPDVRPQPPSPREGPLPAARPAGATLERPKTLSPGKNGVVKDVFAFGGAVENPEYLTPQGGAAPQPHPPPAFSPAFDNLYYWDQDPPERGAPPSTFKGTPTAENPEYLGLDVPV
Summary of the method: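 NIH3T3 cells expressing a chimera of EGFR extracellular and erbB2 intracellular domains are plated, exposed to inhibitor for 2 h, then stimulated with human recombinant EGF for 15 min. Receptor phosphotyrosine read with HRP-PY-54 antibody and TMB, A450. IC50 is the mean of at least two experiments.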

[10] = Permeability from apical to basolateral side of Caco-2 cell membrane; format: ADME, cell-based; conditions: human, read-out: permeability
[11] = biological target: Proto-oncogene tyrosine-protein kinase Src (Homo sapiens) (UniProt P12931); assay: Inhibition of cSRC
Sequence of Proto-oncogene tyrosine-protein kinase Src (Homo sapiens) (P12931 2-536 limits assumed): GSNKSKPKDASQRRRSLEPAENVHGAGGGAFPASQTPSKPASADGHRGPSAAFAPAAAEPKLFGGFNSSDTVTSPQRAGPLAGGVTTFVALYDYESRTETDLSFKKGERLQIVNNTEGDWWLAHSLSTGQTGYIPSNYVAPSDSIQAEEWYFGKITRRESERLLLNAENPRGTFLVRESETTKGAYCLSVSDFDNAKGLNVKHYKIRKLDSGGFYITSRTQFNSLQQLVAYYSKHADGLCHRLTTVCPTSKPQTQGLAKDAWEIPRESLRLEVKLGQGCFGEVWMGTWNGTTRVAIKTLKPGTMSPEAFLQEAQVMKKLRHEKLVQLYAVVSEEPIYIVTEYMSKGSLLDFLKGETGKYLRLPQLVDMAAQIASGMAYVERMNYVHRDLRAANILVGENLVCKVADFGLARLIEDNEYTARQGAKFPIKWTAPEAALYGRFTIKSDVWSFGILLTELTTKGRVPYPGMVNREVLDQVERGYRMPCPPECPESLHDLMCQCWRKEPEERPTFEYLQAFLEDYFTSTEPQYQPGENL

[12] = biological target: cAMP-dependent protein kinase (PKA) (Homo sapiens) (UniProt P22694+P17612+P22612); assay: Inhibition of PKA; format: protein assay
[13] = biological target: Protein kinase C alpha type (Homo sapiens) (UniProt P17252); assay: Inhibition of PKCalpha
[14] = biological target: T1, Receptor tyrosine-protein kinase erbB-2; assay: Inhibition of erbB2 expressed in Sf9 cells
Summary of the method: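 GST-tagged erbB2 intracellular domain (residues 675–1255) made in baculovirus/Sf9 and purified; ~15 ng enzyme phosphorylates poly(Glu,Tyr) with 1 mM ATP plus inhibitor over 6 min. Phosphotyrosine detected by HRP-PY-54 antibody and TMB, A450. IC50 is the mean of at least two experiments.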

[15] = biological target: T2, Tyrosine-protein kinase JAK3 (Homo sapiens) (UniProt P52333); assay: Inhibition of JAK3
T2 sequence (whole entry): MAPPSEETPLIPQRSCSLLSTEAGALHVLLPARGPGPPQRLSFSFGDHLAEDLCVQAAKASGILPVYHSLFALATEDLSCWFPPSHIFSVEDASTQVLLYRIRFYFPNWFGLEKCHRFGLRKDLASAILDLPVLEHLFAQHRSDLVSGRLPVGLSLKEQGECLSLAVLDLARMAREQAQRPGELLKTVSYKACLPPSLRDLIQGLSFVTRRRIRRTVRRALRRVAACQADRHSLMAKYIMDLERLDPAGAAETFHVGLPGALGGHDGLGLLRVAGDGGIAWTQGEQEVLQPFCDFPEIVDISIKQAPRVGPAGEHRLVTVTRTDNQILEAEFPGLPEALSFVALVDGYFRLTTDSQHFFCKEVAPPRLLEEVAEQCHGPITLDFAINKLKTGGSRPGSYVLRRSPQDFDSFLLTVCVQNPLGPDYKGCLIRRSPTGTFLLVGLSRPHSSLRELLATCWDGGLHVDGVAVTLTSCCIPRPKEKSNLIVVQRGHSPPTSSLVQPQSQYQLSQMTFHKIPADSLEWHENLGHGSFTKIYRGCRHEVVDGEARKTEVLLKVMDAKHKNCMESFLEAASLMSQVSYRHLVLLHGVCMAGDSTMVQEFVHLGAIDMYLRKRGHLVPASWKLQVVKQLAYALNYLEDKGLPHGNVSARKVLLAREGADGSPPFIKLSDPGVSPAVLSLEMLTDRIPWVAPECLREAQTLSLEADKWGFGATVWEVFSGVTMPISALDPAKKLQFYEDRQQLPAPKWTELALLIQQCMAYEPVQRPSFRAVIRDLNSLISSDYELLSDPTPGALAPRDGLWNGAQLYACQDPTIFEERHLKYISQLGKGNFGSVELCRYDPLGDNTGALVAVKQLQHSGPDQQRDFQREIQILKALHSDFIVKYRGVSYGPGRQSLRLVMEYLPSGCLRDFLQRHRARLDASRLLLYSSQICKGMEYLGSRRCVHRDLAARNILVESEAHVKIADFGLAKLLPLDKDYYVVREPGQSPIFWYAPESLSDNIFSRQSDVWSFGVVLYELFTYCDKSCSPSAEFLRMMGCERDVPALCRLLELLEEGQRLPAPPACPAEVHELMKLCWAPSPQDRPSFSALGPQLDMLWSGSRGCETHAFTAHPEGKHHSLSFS

[16] = biological target: Epidermal growth factor receptor and ErbB2 (HER1 and HER2) (Homo sapiens) (UniProt P04626+P00533); assay: Selectivity for erbB2 over EGFR; format: protein assay
Summary of the method: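 Cell selectivity: IC50 ratio between two NIH3T3 lines run under identical conditions, one carrying human EGFR and one carrying the EGFR-extracellular/erbB2-intracellular chimera. Each line takes 2 h inhibitor, then 15 min human recombinant EGF. Phosphotyrosine measured with HRP-PY-54 and TMB at 450 nm.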

[17] = biological target: Cyclin-dependent kinase 2 (Homo sapiens) (UniProt P24941); assay: Inhibition of CDK2
[18] = biological target: Tyrosine-protein kinase Lck (Homo sapiens) (UniProt P06239); assay: Inhibition of LCK

## Cc1cc(Nc2ncnc3cnc(N4CCOCC4)cc23)ccc1Oc1ccc(C(=O)NCC(C)(C)C)cc1
[1]
  Activity: > 10 µM
[2]
  Activity: > 10 µM
[3]
  Activity: > 10 µM
[4]
  Activity: > 10 µM
[5]
  Activity: > 10 µM
[6]
  Activity: > 10 µM
[7]
  Activity: > 10 µM
[8]
  Activity: > 10 µM
[9]
  IC50: 0.024 µM
[10]
  Papp A→B: 15.4 ×10⁻⁶ cm/s
[11]
  Activity: > 10 µM
[12]
  Activity: > 10 µM
[13]
  Activity: > 10 µM
[14]
  IC50: 0.021 µM
[15]
  Activity: > 10 µM
[16]
  Selectivity ratio: > 410
[17]
  Activity: > 10 µM
[18]
  Activity: > 10 µM
